Source: PubChem BioAssay
In the library only some 2.7% were active in any assay of this set; here they are far more common.
PREPL inh – inhibitors of human prolyl oligopeptidase-like enzyme PREPL; Q4J6C6; 320,000 tested, 0.68% active; inhibition, % at 5.96 µM; recombinant PREPL, fluorescence polarization activity-based probe
MC4R ag barr – human MC4R agonism via beta-arrestin; AID 540308; 360,000 tested, 0.98% active; activation, % at 8.9 µM; P32245; U2OS MC4R beta-arrestin complementation, luminescence; percent of melanotan II response, DMSO zero;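 active means activation above a per-plate cutoff, the mean activation of sample wells on that plate plus 3 SD, cut at about 8% in these data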
NTR1 ag – NTR1 (human) agonism; P30989; NTR1-U2OS beta-arrestin-GFP spot imaging, agonist mode; activation, % at 20 µM; 330,000 tested, 0.17% active;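 active means activation at or above 40% of the spot to cytoplasm intensity ratio, with at least 20 cells analyzed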
MC4R antag cAMP – antagonists of human melanocortin 4 receptor (MC4R); P32245; MC4R-expressing cells, MTII-stimulated cAMP, LANCE TR-FRET; AID 540295; 360,000 tested, 0.48% active; inhibition, % at 6.5 µM;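 active means inhibition above its plate's cutoff, the mean of tested wells on that plate plus 3 SD, cut at about 29% in these data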
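Material: U2OS-MC4R stable cell line | Reagent: Melanotan II challenge after compound preincubation | Doses: One concentration, 6.5 µM nominal | Incubation: 30-min compound preincubation, 1-h Melanotan II challenge, 1-h detection, room temperature | Signal: TR-FRET cAMP assay | Replicates: One well per compound, no replicates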
HTR2A ag – agonists of mouse serotonin 5-HT2A receptor (HTR2A). CHO-K1 mHTR2A beta-arrestin complementation, luminescence; percent of 30 µM serotonin response. activation, % at 7.6 µM. 360,000 tested, 0.66% active;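 active means activation above a run cutoff, the mean activation of all tested compounds plus 3 SD, cut at about 14% in these data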
Target sequence (P35363 whole entry, looked up): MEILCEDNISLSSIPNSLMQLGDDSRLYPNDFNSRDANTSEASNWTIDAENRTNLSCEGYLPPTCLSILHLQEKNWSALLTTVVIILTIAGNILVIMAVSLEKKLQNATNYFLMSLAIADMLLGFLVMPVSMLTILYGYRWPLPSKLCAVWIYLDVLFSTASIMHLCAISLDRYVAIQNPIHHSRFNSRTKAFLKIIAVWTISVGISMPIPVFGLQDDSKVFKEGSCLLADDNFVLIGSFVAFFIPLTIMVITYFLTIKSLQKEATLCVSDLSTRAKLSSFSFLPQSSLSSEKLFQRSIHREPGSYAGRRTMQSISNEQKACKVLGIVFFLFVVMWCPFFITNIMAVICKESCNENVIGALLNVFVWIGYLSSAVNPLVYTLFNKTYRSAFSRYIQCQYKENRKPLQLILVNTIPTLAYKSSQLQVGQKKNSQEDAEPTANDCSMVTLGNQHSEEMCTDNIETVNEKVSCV
Hep lipid drop – modulators of hepatic lipid droplet formation | AML12 mouse hepatocytes, oleate lipid droplets, BODIPY imaging | inhibition, % at 6.5 µM | 240,000 tested, 0.4% active | AID 1656;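 active means lipid droplet intensity inhibited by at least 50%, with more than 500 cells counted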
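Material: mouse AML12 hepatocyte cell line, fixed after treatment; Timing: compound with oleate, overnight; Technique: high-content imaging of BODIPY-stained droplets and DAPI nuclei; Probe or stimulus: oleate, 100 µM final; Dosing: compound at 6.5 µM only.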
PREPL inh cf – confirmation of human PREPL enzyme inhibitors; shares compounds with PREPL inh; recombinant PREPL, fluorescence polarization activity probe; inhibition, % at 5.96 µM; 2,000 tested, 67% active
NTR1 ag confirm – confirmation of agonists of human NTR1. NTR1-U2OS beta-arrestin-GFP translocation imaging. 480 tested, 38% active. activation, % at 20 µM. shares compounds with NTR1 ag;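 active means mean activation at 20 µM of at least 40%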
U2OS cAMP counter – nonselective cAMP signaling inhibitor, MC4R antagonist counter-screen; 1,600 tested, 26% active; shares compounds with MC4R antag cAMP; parental U2OS, forskolin cAMP, LANCE TR-FRET; inhibition, % at 6.5 µM;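 active means mean inhibition over triplicates above the low-control well mean plus 3 SD, set per campaign, cut at about 13% in these data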;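 further: signal is single emission at 671 nm which falls as cellular cAMP rises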
MC4R antag conf – human MC4R cAMP antagonism confirmation | shares compounds with MC4R antag cAMP | MC4R-expressing cells, MTII-stimulated cAMP, TR-FRET | inhibition, % at 6.5 µM | 1,600 tested, 27% active; in the data active means inhibition above about 29%
Hits are given with their value; n = inactive; x = not tested or not shown. Unless noted, no stated cut-off is given here; in the data, active means inhibition above about 43%; inactive means the rest.

SMILES | PREPL inh | MC4R ag barr | NTR1 ag | MC4R antag cAMP | HTR2A ag | Hep lipid drop | PREPL inh cf | others
Cn1c(SCc2ccccc2)nnc1-c1ccc2c(c1)OCO2 | n | n | n | n | n | n | x
CCn1c(SCC(=O)N2CCc3ccccc3C2)nc2sc(C)c(C)c2c1=O | 44.4 | n | n | n | n | n | n
CC(=O)Nc1cc(-c2ccc(C(=O)N3CCOCC3)cc2)cn2c(-c3cccc(C(F)(F)F)c3)cnc12 | x | n | x | n | n | x | x
O=C(C[C@@H]1C/C=C\C[C@@H](Cc2ccc(F)cc2)C(=O)OC[C@@H](Cc2c[nH]c3ccccc23)NC1=O)NCCO | 54 | n | n | n | n | x | 47
CCOC(=O)c1c(C)[nH]c(C)c1C(=O)COC(=O)c1cccs1 | n | n | n | n | n | x | x
CCOC(=O)C1(Cc2cccc(OC)c2)CCCN(C(=O)c2cc(C)on2)C1 (configuration not stated) | n | n | n | n | n | n | x
O=C(N/N=C/c1cc(Br)c(O)c(Br)c1)c1cc2c(ccc3ccccc32)o1 | x | n | n | n | n | n | x
COc1ccc(OC)c(NC2c3ccccc3C(=O)N2c2cccnc2)c1 (configuration not stated) | n | n | n | n | n | x | x
Cc1ccc(CN2CCS(=O)(=O)CC2)o1 | n | n | n | n | n | n | x
COc1ccc(C(=O)OCC(=O)N2CCN(C(=O)c3ccco3)CC2)c(OC)c1OC | x | n | x | n | n | x | x
CC(=O)CCC(=O)N1CCCC(CNC(=O)c2ccc(-c3ccccc3)cc2)C1 (configuration not stated) | 43 | n | n | n | n | n | n
CCOc1ccc(NS(=O)(=O)c2ccc(N)cc2)cc1 | n | n | n | n | n | n | x
C[C@@H]1CN([C@@H](C)CO)C(=O)Cc2cc(NC(=O)Nc3ccc4c(c3)OCO4)ccc2O[C@@H]1CN(C)C(=O)NC1CCCCC1 | 54 | n | n | n | n | x | 46
Cc1cccnc1NC(=O)CCc1c[nH]c2ccccc12 | 46 | n | n | n | n | n | n
CC(C)(C)[C@@H]1COC(=O)[C@@H](Cc2ccc(F)cc2)C/C=C\C[C@H](CC(=O)N(CCO)Cc2ccccc2)C(=O)N1 | 56.4 | n | n | n | n | x | 46.5
CCCCC(=O)Nc1cc(C)c(NC(=O)c2ccco2)cn1 | n | n | n | n | n | n | x
CC(C)[C@H](CN1CCC[C@H]1CN1C(N)=NC[C@@H]1Cc1ccccc1)N1C[C@@H](Cc2ccccc2)N(CCc2ccc(Cl)c(Cl)c2)C1=N | 53 | n | n | 31 | n | x | 53 | U2OS cAMP counter=n;MC4R antag conf=43
Nc1nc(N)c(N=Nc2ccccc2)c(=O)[nH]1 | x | n | x | n | n | x | x
Cc1noc(/C=C/N(C)C)c1S(=O)(=O)N1CCC(C(=O)Nc2ccc(Cl)cc2)CC1 | n | n | n | n | n | n | x
Nc1nn(-c2ccccc2)c(N)c1N=Nc1ccccc1 | 51 | n | n | n | n | n | 55
O=C(CN1C(=O)C2CC=CCC2C1=O)N1CCN(c2ccc([N+](=O)[O-])cc2)CC1 (configuration not stated) | 48 | n | n | 31 | n | n | n | U2OS cAMP counter=n;MC4R antag conf=n
O=c1cc(C(F)(F)F)[nH]c2c(OC(F)(F)F)cccc12 | n | n | n | n | n | x | x
CC(CO)Nc1nc(SCc2ccccc2)nc2sc3c(c12)CCC3 (configuration not stated) | 43.7 | n | n | n | n | x | n
CCN(CC)c1ccc(CNc2ccc3c(c2)ncn3C(C)(C)C)cc1 | 47.6 | n | n | n | n | n | n
Cc1ccccc1OCCC(=O)Nc1ccc(N2CCOCC2)cc1N1CCOCC1 | 43.3 | n | n | n | n | x | n
SMILES | PREPL inh | MC4R ag barr | NTR1 ag | MC4R antag cAMP | HTR2A ag | Hep lipid drop | PREPL inh cf | others
Cc1ccc(S(=O)(=O)Nc2ccc3c(c2)CC(=O)N([C@H](C)CO)C[C@H](C)[C@H](CN(C)Cc2ccc4c(c2)OCO4)O3)cc1 | 51 | n | n | n | n | x | 53
COCCNC(=O)C1CCN(S(=O)(=O)c2c(C)noc2/C=C/c2cccs2)CC1 | n | n | n | n | n | n | x
CCOC(=O)C1CCCN(C(=O)Nc2c(-c3ccccc3)noc2C)C1 (configuration not stated) | n | n | n | n | n | n | x
Cc1cc(N2CCN(C)CC2)nc2ccc(NC(=S)N3CCN(c4cccc(Cl)c4)CC3)cc12 | 47.1 | n | n | n | n | n | n
CCCCCc1cc(=O)oc2c(C(CCN3CCCC3)c3ccc(N(C)C)cc3)c(OC)cc(OC)c12 (configuration not stated) | 50 | n | 53 | n | n | n | 49 | NTR1 ag confirm=n
C#CCOCCOCCOCCNc1nc(N2CCN(C(=O)[C@H](Cc3ccc(O)cc3)n3cc([C@@H](N)C(C)CC)nn3)CC2)nc(N2CCN(C(=O)[C@H](Cc3cc4ccccc4[nH]3)n3cc([C@@H](N)Cc4ccc(O)cc4)nn3)CC2)n1 (some centres not stated) | 52.7 | x | n | x | x | n | 48.4
COc1ccc(-c2cnc3c(NC=O)cc(-c4ccccc4OC)cn23)cc1OC | x | n | x | n | n | x | x
CC[C@@H](C)[C@@H]1CN([C@@H](CN2CCC[C@H]2CN2C(N)=NC[C@H]2CC(C)C)C(C)C)C(=N)N1CCc1ccc(Cl)c(Cl)c1 | 47 | n | n | n | n | x | 48
O=C(CS(=O)c1ccc(C(F)(F)F)cc1[N+](=O)[O-])Oc1ccccc1 (configuration not stated) | 53 | n | n | 49 | n | n | 52 | U2OS cAMP counter=n;MC4R antag conf=34
Nc1ccc(N2CCN(c3ccc(F)cc3)CC2)cc1 | n | n | n | n | n | n | x
Cc1ccnc(NC(=O)c2ccc(NC(=O)CC3SC(N4CCCC4)=NC3=O)cc2)c1 (configuration not stated) | n | n | n | n | n | x | x
COc1cccc(OCC(O)CN2CCN(c3ccc(Cl)cc3)CC2)c1 (configuration not stated) | n | n | n | n | n | n | x
COC(=O)c1sc(NC(=O)COc2cccnc2[N+](=O)[O-])c(C(=O)OC)c1C | n | n | n | n | n | x | x
O=c1c2ccccc2sc2ccc(NCCCN3CCOCC3)cc12 | 45 | n | n | n | n | x | n
CCC1=NN2C(=N)/C(=C\c3cccn3-c3ccc(OC)cc3)C(=O)N=C2S1 | n | n | n | n | n | n | x
CC(C)N1CCC(=NNc2ccc(S(=O)(=O)N3CCOCC3)cc2[N+](=O)[O-])CC1 | n | n | n | n | n | n | x
CC(C)[C@H](CN1CCC[C@H]1CN1C(N)=NC[C@H]1C(C)C)N1C[C@@H](Cc2ccccc2)N(CCCC2CCCC2)C1=N | 61 | n | n | 30 | n | x | 59 | U2OS cAMP counter=n;MC4R antag conf=n
CN1CCN(CCCNC(=O)C2CC(=O)N(C3CCCCC3)C2)CC1 (configuration not stated) | n | n | n | n | n | n | x
